# What was measured:
# [1] = tested on: M5076; test: In vivo activity against murine M5076 sarcoma, net cell kill at 3.0 mg/kg ip dose at 4 hour intervals 3x per day for 9 days; type: functional, Mus musculus; settings: route intraperitoneal
# How it was run: (§1)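 Tumors were passaged in C57BL/6 mice; B6C3F1 mice (18-22 g, randomized) were implanted on day 0 ip with counted tumor cells or sc with fragments. Dosing was ip bolus, daily or q4h ×3 daily, by average cage weight. Vehicle was distilled H2O or 10% DMA in 50 mM lactic acid buffer, pH 4.0. Net cell kill = log reduction in tumor burden between first and last treatments.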
# [2] = tested on: B16; test: In vivo activity against murine B16 melanoma, net cell kill at 0.75 mg/kg administered intraperitoneally at 4 hour intervals 3x a day for 9 days; type: functional, Mus musculus; settings: route intraperitoneal; how it was run: as §1
# [3] = tested on: A-431; test: In vivo activity against human A431 epidermoid xenograft, tumor growth delay (T-C) at 10 mg/kg administered subcutaneously for 9-15 days; settings: route subcutaneous
# [4] = Inhibition of protein synthesis; type: functional
# How it was run: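 Log-phase cells were drug-treated for 2 h, then exposed for 2 h to 1 µM [methyl-3H]thymidine (DNA), [5-3H]uridine (RNA) or (S)-[4,5-3H]leucine (protein), each at 1 µCi/nmol. Cells were trypsinized into ice-cold 15% TCA, and precipitates were collected on glass-fibre filters, washed, and counted by scintillation.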
# [5] = tested on: A-431; test: In vivo activity against human A431 epidermoid xenograft, tumor growth delay (T-C) at 9 mg/kg administered subcutaneously for 1-27 days; settings: route subcutaneous
# [6] = tested on: M5076; test: In vivo activity against murine M5076 sarcoma, tumor growth delay (T-C) at 3.0 mg/kg ip dose at 4 hour intervals 3x a day for 9 days; settings: route intraperitoneal
# [7] = tested on: Colon 26; test: In vivo activity against murine colon 26, weight change after 1.5 mg/kg ip dose for 9 days; type: functional, Mus musculus; settings: route intraperitoneal
# How it was run: (§2)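 Murine tumours were maintained by serial transplantation (~30 mg fragments every 2 weeks): B16 in C57BL/6 and colon 26 in BALB/c. They were tested in F1 hosts, B6C3F1 for B16 and CD2F1 for colon 26, weighing 18-22 g. Treatment was ip daily or q4h ×3 for 9 days. Weight change was the difference between mean group weights on the last and first treatment days, from life-span assays.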
# [8] = tested on: B16; test: In vivo activity against murine B16 melanoma, weight change after 3.0 mg/kg i.p. dose for 9 days; type: functional, Mus musculus; settings: route intraperitoneal; how it was run: as §2
# [9] = tested on: C6; test: In vivo activity against C6 glioma xenograft, weight change after 5 mg/kg ip dose for 9 days; type: functional, organism-based; design: dose 5 mg/kg
# How it was run: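 Nude mice (NCr nu/nu, 18-22 g) implanted sc in the right axilla with serially passaged C6 glioma fragments on day 0, randomized, and dosed ip by bolus on days 1-9 based on average cage weight. Vehicle was distilled H2O or 10% DMA in 50 mM lactic acid buffer, pH 4.0, depending on compound. Weight change was taken as the maximum treatment-related weight loss.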
# [10] = tested on: MCF7; test: In vivo activity against human MCF-7 xenograft, net cell kill at 3.0 mg/kg administered intraperitoneally at 4 hour intervals 3x a day for 5-11 days; type: functional; settings: route intraperitoneal
# How it was run: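 Nude mice (NCr nu/nu), 18-22 g, randomized and implanted on day 0 with serially passaged MCF-7 tumor (sc fragments in right axilla or ip cells). Compound was given ip bolus q4h ×3 daily, by average cage weight. Vehicle was distilled H2O or 10% DMA in 50 mM lactic acid, pH 4.0. Net cell kill = log tumor-burden reduction between first and last treatments.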
# [11] = tested on: Colon 26; test: In vivo activity against murine colon 26, percent treated/control tumor mass at 1.5 mg/kg ip dose for 9 days; type: functional, Mus musculus; settings: route intraperitoneal; how it was run: as §2
# [12] = target: Epidermal growth factor receptor (Homo sapiens, UniProt P00533); test: Inhibition of epidermal growth factor receptor (EGFr) using peptide substrate
# Chain of Epidermal growth factor receptor (P00533 whole entry): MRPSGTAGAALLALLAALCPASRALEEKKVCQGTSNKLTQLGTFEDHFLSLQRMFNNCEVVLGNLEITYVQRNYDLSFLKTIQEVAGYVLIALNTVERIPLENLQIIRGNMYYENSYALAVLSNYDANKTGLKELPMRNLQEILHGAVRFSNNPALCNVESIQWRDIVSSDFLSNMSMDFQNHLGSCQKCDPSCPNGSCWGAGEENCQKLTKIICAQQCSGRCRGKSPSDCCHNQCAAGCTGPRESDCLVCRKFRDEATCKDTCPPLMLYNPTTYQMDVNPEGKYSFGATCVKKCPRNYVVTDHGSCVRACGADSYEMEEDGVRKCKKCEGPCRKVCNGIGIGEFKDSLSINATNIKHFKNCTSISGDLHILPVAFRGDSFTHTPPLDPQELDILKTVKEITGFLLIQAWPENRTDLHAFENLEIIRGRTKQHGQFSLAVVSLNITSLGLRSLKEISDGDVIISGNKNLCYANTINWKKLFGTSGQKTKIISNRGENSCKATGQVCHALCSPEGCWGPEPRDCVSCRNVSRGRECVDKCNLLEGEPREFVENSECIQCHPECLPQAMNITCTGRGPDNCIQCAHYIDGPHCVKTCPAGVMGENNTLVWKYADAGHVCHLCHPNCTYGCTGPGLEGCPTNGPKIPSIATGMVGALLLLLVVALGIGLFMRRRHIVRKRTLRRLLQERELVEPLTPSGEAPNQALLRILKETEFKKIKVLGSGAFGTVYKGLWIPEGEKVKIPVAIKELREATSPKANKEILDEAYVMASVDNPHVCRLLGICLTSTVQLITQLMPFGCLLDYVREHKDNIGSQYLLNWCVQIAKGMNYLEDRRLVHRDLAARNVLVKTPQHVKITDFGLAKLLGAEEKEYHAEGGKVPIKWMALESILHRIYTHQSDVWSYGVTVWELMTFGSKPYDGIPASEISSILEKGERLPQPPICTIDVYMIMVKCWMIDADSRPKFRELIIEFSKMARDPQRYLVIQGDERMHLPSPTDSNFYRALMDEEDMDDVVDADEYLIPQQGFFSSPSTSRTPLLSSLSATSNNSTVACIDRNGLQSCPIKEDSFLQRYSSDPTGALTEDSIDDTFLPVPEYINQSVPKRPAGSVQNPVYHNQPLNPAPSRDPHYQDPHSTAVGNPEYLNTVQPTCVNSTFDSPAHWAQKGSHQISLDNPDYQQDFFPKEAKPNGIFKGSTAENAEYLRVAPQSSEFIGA
# How it was run: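 EGFr came from membrane vesicles shed by human A431 carcinoma cells. Activity was measured as 32P-phosphate transfer from ATP into a TCA-precipitable glutamate/tyrosine (4:1) random copolymer. ATP or peptide polymer substrate was varied. Ki was obtained by nonlinear regression with Cleland's equations, comparing slope and intercept determinations to assign the inhibition type.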
# [13] = tested on: A-431; test: In vivo activity against human A431 epidermoid xenograft, net cell kill at 9 mg/kg administered subcutaneously for 1-27 days; type: functional; settings: route subcutaneous
# How it was run: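 Nude mice (NCr nu/nu), 18-22 g, randomized, implanted sc in the right axilla with serially passaged A431 tumor fragments on day 0. Dosing was by ip bolus or continuous sc Alzet miniosmotic pump infusion, by average cage weight. Vehicle was distilled H2O or 10% DMA in 50 mM lactic acid buffer, pH 4.0, depending on compound. Net cell kill = net log reduction in tumor burden between first and last treatments.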
compound,measurement,setting,value
NC(Cc1c(SSc2[nH]c3ccccc3c2CC(N)C(=O)NCc2ccccc2)[nH]c2ccccc12)C(=O)NCc1ccccc1 (stereo not drawn),Net cell kill,[1],-0.8 log10
same,Net cell kill,[2],-1.3 log10
same,T-C,[3],1.9 days
same,IC50,[4],0.6 µM
same,T-C,[5],1 days
same,T-C,[6],0.7 days
same,Weight change,[7],1.8 g
same,Weight change,[8],1.4 g
same,Weight change,[9],Weight gain
same,Net cell kill,[10],-1.2 log10
same,T/C,[11],115%
same,Ki,[12],21.2 µM
same,Net cell kill,[13],-0.6 log10

# Reference: ChEMBL document CHEMBL1129933, “Tyrosine kinase inhibitors. 6. Structure-activity relationships among N- and 3-substituted 2,2'-diselenobis(1H-indoles) for inhibition of protein tyrosine kinases and comparative in vitro and in vivo studies against selected sulfur congeners” (J Med Chem, 1997)
